Assay: Toxicity liver stage against HepG2, at 10uM
Type: cell-based
Parameters: test concentration 10 uM, cell line HepG2-A16-CD81EGFP
Conditions: human, HepG2-A16-CD81EGFP cells; read-out: INHIBITION
Procedure, shortened: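 Uninfected HepG2-A16-CD81EGFP cells, 3 × 10^3 per well, 1536-well, plated on prespotted compound at 10 μM final, parasite-free screening media added to match infected plates; puromycin 10 μM positive, DMSO 0.5% negative; run in parallel with 48 h PbLuc assay at 37 °C, 5% CO2; viability by CellTiter-Glo luminescence, normalized to controls.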

Row | Compound | cytotoxicity at 10 µM
1 | O=C1CO[C@H]2CN(S(=O)(=O)c3ccccc3)C[C@H]2N1CC1CCCCC1 | 3.36%
2 | Nc1ncncc1-c1noc([C@@H]2CCCN2CC2CC2)n1 | -1.18%
3 | CCc1nc(-c2ccc(NC(=O)N3CCC4(CC3)OCCO4)cc2)no1 | 7.27%
4 | COc1cnc(CSc2nnc(C)s2)cc1OCC(=O)NC(C)(C)C | 9.82%
5 | CCOC(=O)[C@@H]1[C@@H](O)C(=O)N(C)C12CCN(C(=O)c1ccco1)CC2 | -2.36%
6 | COCCOC(=O)N1CC2=CC(C)(C)COc3ccc(OC)c(c32)C1 | 1.22%
7 | Cc1cc(-c2nn3c(C(C)C)nnc3s2)on1 | 0.9%
8 | O=C(CN1CCC(c2nnc(C(F)(F)F)o2)CC1)NCc1ccccc1 | 2.51%
9 | CN1C(=O)C2(CCN(S(=O)(=O)C3CC3)CC2)c2ccccc21 | -5.27%
10 | CCOCC1CN(C(=O)N(C)C)Cc2nnn(CC3CC3)c21 (stereo unspecified) | -6.26%
11 | COc1cccc(CC(=O)N2CC[C@H]3[C@@H]2CCC(=O)N3C)c1 | -4.57%
12 | Cc1cnc(C(=O)N2CCc3ncnc(-c4cnn(C)c4)c3CC2)cn1 | 0.588%
13 | CC(C)c1ccc(S(=O)(=O)N2CCCC3(CCCN3S(C)(=O)=O)C2)cc1 (stereo unspecified) | -0.96%
14 | O=C(C1CC1)N1CCC2(COCc3cnc(NCc4ccco4)nc32)C1 (stereo unspecified) | -1.08%
15 | O=c1cccnn1CC1CN(c2ncc(F)cn2)Cc2nccn2C1 (stereo unspecified) | 4.65%
16 | COc1ccc(CN2C[C@@H]3CCCO[C@@H]3[C@H](NC(=O)CC3CC3)C2)cc1 | 25.3%
17 | O=C(c1ccsc1)N1C[C@H]2CN(Cc3cccc(F)c3)C(=O)[C@H]2C1 | 0.98%
18 | COCC1COCCC12CCN(C(=O)Cc1cccc(OC)c1)CC2 (stereo unspecified) | -2.56%
19 | O=c1cc(Cn2ccnc2)nc2n1CCCN(Cc1ccc(F)cc1)C2 | 7.17%
20 | Cn1ncc2c1NC(=O)CC2c1ccccc1Br (stereo unspecified) | 49%
21 | CC1=Nc2c(c(O)nn2C(C)C)C(c2cccnc2)S1 (stereo unspecified) | 2.93%
22 | CCn1nc(C)c2nc(C(C)C)nc(NCC(C)O)c21 (stereo unspecified) | 8.02%
23 | CCn1ncc2c(C(F)(F)F)cc(-c3ccn(C)n3)nc21 | 4.75%

Row | Compound | cytotoxicity at 10 µM
24 | Oc1ccccc1-c1n[nH]c(C2CCCO2)n1 (stereo unspecified) | -5.22%
25 | CCC(=O)Nc1nnc(CCOc2cccc(OC)c2)s1 | 5.73%
26 | CCc1ccccc1Nc1noc2c1CN(C(=O)c1ccn(C)n1)CC2 | 0.295%
27 | CN(C)S(=O)(=O)c1ccc(CNC(=O)C2CC(=O)N(C(C)(C)C)C2)cc1 (stereo unspecified) | 2.13%
28 | O=C(N[C@@H]1CN(Cc2c[nH]nc2-c2ccccc2)C[C@H]1O)c1cc[nH]n1 | 2.8%
29 | COCC(=O)N(C)Cc1nc(N(C)C)ncc1-c1ccncc1 | 2.42%
30 | Cc1cnc(CCNC(=O)C2CN(C(=O)Cc3ccc(F)cc3)C2)s1 | 0.82%
31 | O=C(O)c1cncc(Cc2ccc(F)cc2)c1 | 2.39%
32 | Cc1cc(C(=O)NCc2ccc(F)cc2)nc(C2CCCN2C)n1 (stereo unspecified) | -28.7%
33 | CCCc1ncc(CNC2(c3ccc(Cl)cc3)CCC2)cn1 | -9.48%
34 | Cc1n[nH]c(C)c1-c1nccnc1CC1CCN(S(C)(=O)=O)C1 (stereo unspecified) | -10.4%
35 | CC(=O)N(C)Cc1cccc(NC(=O)c2cnn(C)c2C)c1 | 3.5%
36 | CS(=O)(=O)NCCN1CCSCC1c1ccc(Cl)cc1 (stereo unspecified) | -3.7%
37 | CC(C)(NS(C)(=O)=O)C(=O)NCc1cccc(Br)c1 | -2.42%
38 | CCC(C)(C)C(=O)Nc1ccc2ccn(CC(=O)NC)c2c1 | 4.19%
39 | Cc1cc(F)ccc1S(=O)(=O)NCc1[nH]ncc1Br | 15.1%
40 | CC(C)N1CCCC(CNC(=O)CN(C)S(=O)(=O)c2ccccc2)C1 (stereo unspecified) | -3.88%
41 | CC(C)CC(NC(=O)c1cnn(C)c1)C(=O)Nc1cc[nH]n1 (stereo unspecified) | -3.38%
42 | CCN(CC)CCn1cc(NC2CCSCC2)cn1 | 2.5%
43 | CN1CCN(C(=O)C2CCCc3[nH]ncc32)CC1 (stereo unspecified) | 0.247%
44 | N#Cc1cccc(OCCN2CCCC2C(=O)NC2CC2)c1 (stereo unspecified) | -3.78%
45 | CCc1nc(CN(C)C(=O)NCc2cccc(NC(C)=O)c2)cs1 | -3.71%
46 | N#Cc1cccc(S(=O)(=O)CCN2CCOC2=O)c1 | -2.32%

Row | Compound | cytotoxicity at 10 µM
47 | O=C1CC(CNc2cncc(Br)c2)c2ccccc2N1 (stereo unspecified) | -5.19%
48 | Cn1cnc2c1CCN(CC(=O)N(Cc1ccccc1F)C1CC1)C2 | 4.91%
49 | O=C(NCCn1ccnc1)c1csc(Br)c1 | 13%
50 | Cc1cccc(OCCNC(=O)C(C)S(=O)(=O)C2CCCC2)c1 (stereo unspecified) | 6.72%
51 | Cc1cc(OC(F)F)c(C(=O)N2CCN(C3CC3)CC2)s1 | 9.05%
52 | CN(CCNS(C)(=O)=O)CC(c1cccs1)N1CCOCC1 (stereo unspecified) | -3.43%
53 | Cn1ccc(C(=O)NCCOc2ccc3c(c2)OCO3)cc1=O | 5.97%
54 | COc1cccc(-c2n[nH]cc2CNCC2CCS(=O)(=O)C2)c1 (stereo unspecified) | -3.54%
55 | Cc1cc(CN2CCCC(NS(C)(=O)=O)C2)ccc1-n1cncn1 (stereo unspecified) | 3.78%
56 | CCc1cnc(NC(=O)NC2CCN(C)CC2)s1 | -5.66%
57 | O=C(NCc1ccnc(O)c1)NCC1CCCC1 | 3.57%
58 | CCN(Cc1ccc(Cl)s1)S(=O)(=O)CCOC | 12.1%
59 | CC(C)N1Cc2cccc(NCC(=O)N(C)C)c2C1 | 6.05%
60 | CC(C)CCC(C)NC(=O)Nc1ccccn1 (stereo unspecified) | 5.28%
61 | CSCCCNC(=O)Nc1cccc(-c2nccn2C)c1 | -6.25%
62 | Cc1ccc(S(=O)(=O)Nc2ccc(-n3cccc3C(=O)O)c(C)c2)s1 | 6.15%
63 | N#Cc1ncn(CCC(=O)Nc2c(Cl)cccc2Cl)n1 | -11.4%
64 | CCNC(=O)c1ccoc1CN1c2ccccc2CC1C (stereo unspecified) | -10.2%
65 | COc1cccc2c1OCC(NC(=O)NC1CCN(C3CC3)CC1)C2 (stereo unspecified) | -10.7%
66 | CN(C)C(=O)COCC1CN(Cc2ccoc2)Cc2nnn(C)c21 (stereo unspecified) | 1.81%
67 | Fc1ccc(-c2cc(NCCC3CCOC3)n3nccc3n2)cc1 (stereo unspecified) | 2.8%
68 | CCn1c(Cn2cncn2)nnc1C1CCN(C2CCNCC2)CC1 | -0.0807%
69 | Cc1nc2c(c(=O)n1C)CN(C(=O)C1CCCN(C(=O)N(C)C)C1)C2 (stereo unspecified) | -5.18%

Row | Compound | cytotoxicity at 10 µM
70 | CC(C)c1nccc(CN2CCCC(O)(CN(C)C)CC2)n1 (stereo unspecified) | -2.01%
71 | Cn1c(-c2ccccc2Cl)nc2cc(C(=O)NCC3(C)COC3)cnc21 | 1.59%
72 | c1ccc(-c2nc3c(c(NCCn4ccnn4)n2)CCNCC3)nc1 | -51.1%
73 | CN(Cc1noc2c1CCCC2)C(=O)Nc1cncc(F)c1 | 2.26%
74 | C=C(C)COc1cccc(C(=O)N(C)Cc2cc(CC)no2)c1 | -3.42%
75 | CC(C)(O)CCc1ccc(C(=O)NCCC2CCOC2)cc1 (stereo unspecified) | 0.824%
76 | Cc1cnccc1-n1nc(C(C)C)nc1CCc1cnccn1 | 1.92%
77 | COCCNc1nc2c(c(NCc3ccncc3)n1)CCNCC2 | -2.18%
78 | CCn1c(CN(C)C)nnc1C1CCN(Cc2cccc(OC)c2)CC1 | -13.6%
79 | Cc1ccc([C@@H]2CN(C(=O)c3csc(C)n3)C[C@H]2NC(=O)C2CC2)cc1 | -5.99%
80 | COC(=O)C1CCN(C(=O)c2ccc(N(C)S(C)(=O)=O)c(C)c2)CC1 | -1.18%
81 | CCC(=O)N1CCC(c2nnc(Cn3cncn3)n2C2CC2)CC1 | -15.4%
82 | Cc1nc(CN2CCCC(N(C)CC3(O)CCCCC3)C2)no1 (stereo unspecified) | -10.3%
83 | CN(C(=O)NCc1ccncc1)C1CCCN(c2ccccc2)C1=O (stereo unspecified) | -8.86%
84 | Cc1ccc(NC2CCN(C(=O)Cc3c(C)nn(C)c3C)CC2)nn1 | -11.9%
85 | c1ncn(CC2CN(Cc3nc(-c4ccsc4)no3)CCO2)n1 (stereo unspecified) | -4.72%
86 | CCc1nnc2n1CCN(Cc1ncc(-c3ccc(F)cc3)o1)C2 | -9.42%
87 | Cc1ccc(C)c(C(C)NC(=O)N2CCC(n3cncn3)CC2)c1 (stereo unspecified) | -8.78%
88 | Cc1cc(C(=O)N2CCN(Cc3ccsc3)CC2)n(C)n1 | 1.98%
89 | COc1ccc(C(=O)NCCNC(=O)c2scnc2Cl)cc1 | -16.8%
90 | Cc1ccc(S(=O)(=O)N2CCc3ccc(F)cc32)cc1C(=O)O | -19.4%
91 | COCc1nc(C(=O)N2CCCC2c2cc(C)no2)cs1 (stereo unspecified) | -12.9%
92 | Cc1cc(C)cc(OCCC(=O)N2CCCC(n3cncn3)C2)c1 (stereo unspecified) | -3.76%

Row | Compound | cytotoxicity at 10 µM
93 | Cc1n[nH]c(C)c1C1COCCN1C(=O)c1cc(Cl)c[nH]1 (stereo unspecified) | -4.12%
94 | O=C1C(NCc2nnc3n2CCCC3)CCCN1c1cccc(F)c1 (stereo unspecified) | -9.68%
95 | COc1cc(C)nc(N2CCN(C(=O)CN(C)C3CC3)CC2)n1 | -4.43%
96 | CCc1nc(C2CCCN2C(=O)c2nccnc2N)no1 (stereo unspecified) | -18.7%
97 | CCN1CCN(C(=O)c2cc(C(=O)OC)nn2-c2ccccc2)CC1 | -13.4%
98 | CCc1nc(CN(C(C)=O)C2CCN(CCc3cnn(C)c3)C2)no1 (stereo unspecified) | -6.38%
99 | Cc1cc(C(=O)NC2CCc3nc(C)cn3C2)[nH]n1 (stereo unspecified) | -5.15%
100 | COCCOCc1cccc(NC(=O)N2CCCC2c2ccncc2)c1 (stereo unspecified) | 6.79%
101 | COc1cc(CN)c(OC)c2c1OCO2 | -1.29%
102 | CC(C)n1cnc2c(N3CCCC3)nc(C3CCNCC3)cc21 | -3.03%
103 | Cn1cc(CN2CCCC3(CCCN3S(C)(=O)=O)C2)cn1 (stereo unspecified) | 2.08%
104 | O=C(N[C@H]1CN[C@H]2CCCO[C@H]21)c1cccnc1 | -9.99%
105 | Cc1cc(O)nc(C2CCCNC2)n1 (stereo unspecified) | -9.14%
106 | CN1CCN(C(=O)Cc2cccc(F)c2)Cc2cccnc21 | -6.17%
107 | O=C([C@@H]1COC[C@H]2CN(C3CCOCC3)C[C@H]21)N1CCCCO1 | -6.28%
108 | Cc1cccc(CN2CCC3(CCCN(C(=O)c4ccoc4)C3)C2=O)n1 (stereo unspecified) | 3.19%
109 | CN(C)CCn1c2c(ccc1=O)CCN(Cc1cnn(C)c1)CC2 | -2.65%
110 | CN(C)C(=O)CN1CCOCC2(CCN(c3ncc(F)cn3)CC2)C1 | 0.419%
111 | COc1ccc(-n2cc3[nH][nH]c(=O)n3c2=O)cc1 | 10.3%

From ChEMBL document CHEMBL4513216, “Probing the Open Global Health Chemical Diversity Library for Multistage-Active Starting Points for Next-Generation Antimalarials” (ACS Infect Dis, 2020)
